From ChEMBL document CHEMBL4342471, “Discovery of Thieno[2,3-d]pyrimidine-Based Hydroxamic Acid Derivatives as Bromodomain-Containing Protein 4/Histone Deacetylase Dual Inhibitors Induce Autophagic Cell Death in Colorectal Carcinoma Cells” (J Med Chem, 2020) come the findings set out here.

SMILES strings stand for the structures. Calls of active or inactive are those of the source. The rule behind the calls is not given here.

For data set [1], the system named is Mus musculus. The data set is described as follows: Induction of autophagy in BALB/cAnNCrl mouse xenografted with human HCT116 cells assessed as increase in LC3-II level in tumor tissue at 15 to 30 mg/kg, po administered on day 1 to day 19 measured on day 19 by immunohistochemical analysis. The class given is functional, organism-based. An outline of the steps: (§1)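 HCT-116 xenograft mice were dosed orally at 15 or 30 mg/kg, or 30 mg/kg for reference agents, for 19 days, with vehicle or saline controls. Tumor sections were stained for Ki-67, c-Myc, Ac-H3, BRD4, LC3-II, LIFR and p-STAT3 by immunohistochemistry, and TUNEL staining was used as the apoptosis marker.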

The test system of a further data set is NCM460. The data set is described as follows: Cytotoxicity against human NCM460 cells. Type of data set: cell-based. An outline of the steps:
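Antiproliferative IC50 values were measured by MTT assay across a panel of colorectal carcinoma cell lines and normal colorectal epithelial cells.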

For data set [2], the target named is Bromodomain-containing protein 4 (Homo sapiens, UniProt O60885). The data set is described as follows: Inhibition of BRD4 in human HCT116 cells assessed as induction of autophagy by measuring upregulation of beclin1 expression at 0.2 to 0.5 uM measured after 24 hrs by Western blot analysis. The class given is cell-based. A general note: Immunoblotting shows a protein as a band on a membrane.

The test system of data set [3] is HCT-116. The experiment in a line: Induction of apoptosis in human HCT116 cells assessed as late apoptotic cells at 0.2 uM by Annexin-V FITC/propidium iodide staining-based flow cytometry (reference value: 3.51 %). The class given is functional. On the technique in general: In flow cytometry, cells or beads pass a laser one at a time.
In a further data set the target is Histone deacetylase 1 (Homo sapiens, UniProt Q13547). The data set is described as follows: Inhibition of HDAC1 (unknown origin) using biotinylated histone H3 KAc peptide (1 to 21 residues) as substrate by HTRF assay.
In data set [4] the target is Bromodomain-containing protein 3 (Homo sapiens, UniProt Q15059). The data set is described as follows: Inhibition of human recombinant His-tagged BRD3 BD1 domain expressed in Escherichia coli BL21(DE3)-R3-pRARE2 cells by AlphaScreen assay.
The target in data set [5] is T1, Protein deacetylase HDAC6 (Homo sapiens, UniProt Q9UBN7).
T1 sequence (Q9UBN7 whole entry): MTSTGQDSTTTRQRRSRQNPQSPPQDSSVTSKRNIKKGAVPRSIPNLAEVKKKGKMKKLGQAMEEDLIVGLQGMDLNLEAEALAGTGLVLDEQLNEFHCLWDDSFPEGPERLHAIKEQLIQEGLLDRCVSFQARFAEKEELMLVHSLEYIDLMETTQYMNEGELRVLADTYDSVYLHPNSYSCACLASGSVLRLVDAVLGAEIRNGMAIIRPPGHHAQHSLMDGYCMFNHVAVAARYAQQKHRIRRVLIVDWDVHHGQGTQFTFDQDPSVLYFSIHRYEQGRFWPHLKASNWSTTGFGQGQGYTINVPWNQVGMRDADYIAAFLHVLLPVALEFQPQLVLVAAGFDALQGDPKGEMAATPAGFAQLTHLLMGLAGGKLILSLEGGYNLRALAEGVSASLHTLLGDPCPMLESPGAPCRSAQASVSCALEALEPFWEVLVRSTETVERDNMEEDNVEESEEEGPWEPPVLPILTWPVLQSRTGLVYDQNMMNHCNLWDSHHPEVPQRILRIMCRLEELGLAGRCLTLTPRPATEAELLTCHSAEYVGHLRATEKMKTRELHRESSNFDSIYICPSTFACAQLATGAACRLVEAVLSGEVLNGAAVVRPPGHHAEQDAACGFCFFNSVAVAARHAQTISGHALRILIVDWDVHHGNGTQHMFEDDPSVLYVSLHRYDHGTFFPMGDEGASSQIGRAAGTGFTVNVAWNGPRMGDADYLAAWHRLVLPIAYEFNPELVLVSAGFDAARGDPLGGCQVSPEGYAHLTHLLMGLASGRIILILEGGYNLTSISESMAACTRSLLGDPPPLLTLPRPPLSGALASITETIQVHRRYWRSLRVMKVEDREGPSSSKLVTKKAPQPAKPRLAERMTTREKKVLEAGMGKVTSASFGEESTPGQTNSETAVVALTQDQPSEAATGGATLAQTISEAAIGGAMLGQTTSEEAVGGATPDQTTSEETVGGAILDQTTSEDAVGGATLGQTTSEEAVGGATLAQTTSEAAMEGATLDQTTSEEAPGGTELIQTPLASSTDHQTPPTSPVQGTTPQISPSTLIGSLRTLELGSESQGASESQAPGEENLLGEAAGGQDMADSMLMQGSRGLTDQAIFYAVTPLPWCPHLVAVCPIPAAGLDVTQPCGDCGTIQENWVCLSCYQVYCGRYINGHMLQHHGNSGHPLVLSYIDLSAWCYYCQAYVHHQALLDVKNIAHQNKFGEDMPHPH
The experiment in a line: Inhibition of HDAC6 (unknown origin) using biotinylated histone H3 KAc peptide (1 to 21 residues) as substrate by HTRF assay. For orientation: Time-resolved FRET reads energy transfer from a long-lived donor to a nearby acceptor.

A further data set is filed under the species Homo sapiens. The experiment in a line: Inhibition of BRD4/HDAC in human HCT116 cells assessed as increase in PARP cleavage at 0.2 to 0.5 uM measured after 24 hrs by Western blot analysis. Type of data set: cell-based.
Data set [6] in a line: Toxicity in BALB/cAnNCrl mouse xenografted with human HCT116 cells assessed as effect on kidney morphological changes at 15 to 30 mg/kg, po administered on day 1 to day 19 measured on day 19 by hematoxylin and eosin staining based assay. Type of data set: organism-based. Particulars: in vivo. The procedure, abridged:
(§2)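 HCT-116 xenograft mice dosed orally at 15 or 30 mg/kg for 19 days, saline as vehicle control; body weights tracked, and main organs sectioned and H&E-stained at study end.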

In data set [7] the test system is Mus musculus. The experiment in a line: Downregulation of Ki67 expression in tumor tissue of BALB/cAnNCrl mouse xenografted with human HCT116 cells at 15 to 30 mg/kg, po administered on day 1 to day 19 measured on day 19 by Ki67-staining based immunohistochemical analysis. The class given is functional, organism-based. The procedure, abridged:
as §1

The test system of data set [8] is HCT-116. The experiment in a line: Antitumor activity against human HCT116 cells xenografted in BALB/cAnNCrl mouse assessed as average tumor growth inhibition at 15 to 30 mg/kg, po administered on day 1 to day 19 relative to control. Type of data set: functional. An outline of the steps:
(§3)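 HCT-116 xenografts in mice were given the test agent orally at 15 or 30 mg/kg, with a saline control group, over 19 days. Tumor volume was followed during treatment and tumors were weighed at the end. Body weight was monitored. Inhibition is expressed as treatment-to-control (T/C) ratio.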

Data set [9] concerns HCT-116. The experiment in a line: Antitumor activity against human HCT116 cells xenografted in BALB/cAnNCrl mouse assessed as reduction in tumor volume by measuring T/C ratio at 15 mg/kg, po administered on day 1 to day 19 relative to control. The class given is functional. The procedure, abridged:
as §3

Data set [10] can be described thus: Oral bioavailability in Sprague-Dawley rat at 30 mg/kg measured up to 1440 mins by UPLC-QTOF/MS analysis. Particulars: in vivo. The class given is ADME, organism-based.
Data set [11] concerns HCT-116. The experiment in a line: Antiproliferative activity against human HCT116 cells assessed as reduction in cell viability measured after 24 to 48 hrs by MTT assay. Type of data set: functional, cell-based.
The nature of data set [12]: Toxicity in BALB/cAnNCrl mouse xenografted with human HCT116 cells assessed as effect on liver morphological changes at 15 to 30 mg/kg, po administered on day 1 to day 19 measured on day 19 by hematoxylin and eosin staining based assay. The class given is organism-based. Particulars: in vivo. The procedure, abridged: as §2
Data set [13] relates to HCT-116. The data set is described as follows: Decrease in BRD4 expression in human HCT116 cells at 0.2 to 0.5 uM incubated for 24 hrs by western blot analysis. Type of data set: functional, cell-based.

Chain of Bromodomain-containing protein 3 (Q15059 whole entry, the tested form may be a part): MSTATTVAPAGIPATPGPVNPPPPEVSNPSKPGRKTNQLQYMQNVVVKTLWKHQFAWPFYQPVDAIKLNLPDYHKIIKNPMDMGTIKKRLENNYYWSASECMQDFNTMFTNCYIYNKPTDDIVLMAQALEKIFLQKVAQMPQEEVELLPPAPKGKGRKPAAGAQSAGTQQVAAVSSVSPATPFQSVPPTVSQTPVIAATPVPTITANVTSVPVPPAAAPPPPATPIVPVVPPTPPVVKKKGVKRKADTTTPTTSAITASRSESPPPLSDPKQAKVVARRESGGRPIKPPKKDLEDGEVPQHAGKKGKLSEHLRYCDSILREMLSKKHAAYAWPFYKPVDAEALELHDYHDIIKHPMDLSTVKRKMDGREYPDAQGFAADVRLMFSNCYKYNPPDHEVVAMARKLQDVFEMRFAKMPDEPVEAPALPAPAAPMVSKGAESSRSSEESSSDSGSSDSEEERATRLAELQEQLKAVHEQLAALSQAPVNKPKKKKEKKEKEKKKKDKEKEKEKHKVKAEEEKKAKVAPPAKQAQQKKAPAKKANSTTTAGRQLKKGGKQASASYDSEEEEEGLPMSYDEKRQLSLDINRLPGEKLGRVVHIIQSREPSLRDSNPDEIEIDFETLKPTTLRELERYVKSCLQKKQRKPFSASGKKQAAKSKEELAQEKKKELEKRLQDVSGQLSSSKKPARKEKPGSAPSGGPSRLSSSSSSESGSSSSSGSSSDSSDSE
Chain of Histone deacetylase 1 (Q13547 whole entry, the tested form may be a part): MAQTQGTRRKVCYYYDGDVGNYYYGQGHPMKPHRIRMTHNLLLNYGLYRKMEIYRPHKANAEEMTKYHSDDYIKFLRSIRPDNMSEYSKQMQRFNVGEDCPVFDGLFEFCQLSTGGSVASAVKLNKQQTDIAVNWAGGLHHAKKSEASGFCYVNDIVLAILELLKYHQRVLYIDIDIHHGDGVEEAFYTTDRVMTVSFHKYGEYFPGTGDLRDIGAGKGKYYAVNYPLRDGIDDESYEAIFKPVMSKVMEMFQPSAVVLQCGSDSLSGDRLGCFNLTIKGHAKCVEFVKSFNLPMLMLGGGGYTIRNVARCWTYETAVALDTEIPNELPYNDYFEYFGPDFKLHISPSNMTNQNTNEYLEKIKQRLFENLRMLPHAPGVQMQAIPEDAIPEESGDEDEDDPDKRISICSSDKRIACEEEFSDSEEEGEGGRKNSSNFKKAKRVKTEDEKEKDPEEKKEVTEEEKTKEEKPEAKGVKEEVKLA

Usually IC50 stands for the concentration at which inhibition is half-maximal. For orientation: T/C means the result in the treated group divided by that in the control group, in per cent. The term bioavailability denotes dose-corrected exposure relative to a reference, in per cent. A lower bioavailability goes with little systemic uptake. In the case of `Cc1cc(-c2nc3sc4c(c3c(=O)[nH]2)CCN(C)C4)cc(C)c1OCCCCCC(=O)NO`, in the data set with Mus musculus [1], the outcome was Active. Also, the Activity entry with NCM460 was “Non-Toxic”; in the data set with HCT-116 [3], 23%; in [6], “Non-Toxic”; in data set [12], “Non-Toxic”. Also, the inhibition entry (in data set [2]; in the data set listed under Homo sapiens; with Mus musculus [7]; in the data set on HCT-116 [13]) was “Active” throughout. Further, the IC50 was 46 nM on Histone deacetylase 1, over 20 µM in data set [4], 73 nM in data set [5] and 450 nM in the data set on HCT-116 [11]. In the data set with HCT-116 [8], the “growth inhibition (GI)” value is 68.8%. Moreover, the T/C in the data set with HCT-116 [9] worked out at 42.7%. Moreover, the bioavailability in [10] worked out at 40.5%.
